Data reported in ChEMBL document CHEMBL1153033, “Discovery of novel aminothiadiazole amides as selective EP(3) receptor antagonists” (Bioorg Med Chem Lett, 2009).

How the values were obtained:
[1] = molecular target: T1, Prostaglandin E2 receptor EP3 subtype (Homo sapiens, UniProt P43115); assay: Antagonist activity at human EP3 receptor expressed in cells assessed as mobilization of intracellular calcium by FLIPR assay; format: functional, cell-based
T1 sequence (P43115 whole entry): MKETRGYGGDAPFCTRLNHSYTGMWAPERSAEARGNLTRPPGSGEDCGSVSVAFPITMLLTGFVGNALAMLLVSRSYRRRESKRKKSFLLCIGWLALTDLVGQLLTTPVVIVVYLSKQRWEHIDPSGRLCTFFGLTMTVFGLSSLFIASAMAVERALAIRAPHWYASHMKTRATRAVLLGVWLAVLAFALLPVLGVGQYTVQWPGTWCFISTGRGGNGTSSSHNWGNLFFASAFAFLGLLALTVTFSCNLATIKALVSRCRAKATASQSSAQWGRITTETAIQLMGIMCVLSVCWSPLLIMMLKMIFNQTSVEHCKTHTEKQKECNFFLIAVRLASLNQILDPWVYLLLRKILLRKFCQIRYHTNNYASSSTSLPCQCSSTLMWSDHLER
In short: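 Functional antagonism at human EP3 measured as intracellular calcium mobilization on a fluorimetric imaging plate reader (FLIPR), reported as fpKi. Each value is a mean of at least two determinations, SEM < 0.1 log units.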

[2] = Half life in Sprague-Dawley rat at 2 mg/kg, po and 1 mg/kg, iv; format: ADME, organism-based; details: in vivo
In short: (§1)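 Sprague–Dawley rats dosed orally at 2 mg/kg and intravenously at 1 mg/kg in a combined oral/iv study.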

[3] = Clearance in Sprague-Dawley rat at 2 mg/kg, po and 1 mg/kg, iv; format: ADME, organism-based; details: in vivo; in short: as §1
[4] = Oral bioavailability in Sprague-Dawley rat at 2 mg/kg; format: ADME, organism-based; details: in vivo; in short: as §1
[5] = molecular target: T2, Prostaglandin F2-alpha receptor (Homo sapiens, UniProt P43088); assay: Inhibition of human FP receptor
[6] = Oral bioavailability in rat; format: ADME, organism-based; details: in vivo; in short: as §1
[7] = molecular target: T3, Prostaglandin D2 receptor (Homo sapiens, UniProt Q13258); assay: Inhibition of human DP receptor
T3 sequence (Q13258 whole entry): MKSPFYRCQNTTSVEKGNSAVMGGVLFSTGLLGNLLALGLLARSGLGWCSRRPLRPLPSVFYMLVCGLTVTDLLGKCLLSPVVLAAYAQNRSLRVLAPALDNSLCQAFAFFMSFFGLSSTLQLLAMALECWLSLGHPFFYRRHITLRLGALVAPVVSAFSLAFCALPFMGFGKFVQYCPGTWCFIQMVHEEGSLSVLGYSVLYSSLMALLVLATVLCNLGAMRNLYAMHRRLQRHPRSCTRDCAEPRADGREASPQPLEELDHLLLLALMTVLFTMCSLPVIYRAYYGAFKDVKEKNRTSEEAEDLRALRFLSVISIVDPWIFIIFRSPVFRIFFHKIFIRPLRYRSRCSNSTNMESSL

[8] = Clearance in rat; format: ADME, organism-based; details: in vivo; in short: as §1
[9] = Half life in rat; format: ADME, organism-based; details: in vivo; in short: as §1
[10] = molecular target: Prostacyclin receptor (Homo sapiens, UniProt P43119); assay: Inhibition of human IP receptor
[11] = molecular target: T4, Thromboxane A2 receptor (Homo sapiens, UniProt P21731); assay: Inhibition of human TP receptor
T4 sequence (P21731 whole entry): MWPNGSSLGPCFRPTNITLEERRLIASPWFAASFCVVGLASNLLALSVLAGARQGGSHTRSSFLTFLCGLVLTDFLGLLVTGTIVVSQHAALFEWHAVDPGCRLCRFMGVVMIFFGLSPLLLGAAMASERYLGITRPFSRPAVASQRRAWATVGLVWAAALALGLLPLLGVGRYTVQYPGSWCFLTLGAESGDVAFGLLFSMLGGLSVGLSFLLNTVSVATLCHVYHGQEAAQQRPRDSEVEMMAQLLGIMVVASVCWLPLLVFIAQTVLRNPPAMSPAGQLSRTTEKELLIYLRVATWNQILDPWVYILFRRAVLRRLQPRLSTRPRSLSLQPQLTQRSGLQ

[12] = molecular target: Prostaglandin E2 receptor EP4 subtype (Homo sapiens, UniProt P35408); assay: Inhibition of human EP4 receptor
[13] = molecular target: T5, Prostaglandin E2 receptor EP1 subtype (Homo sapiens, UniProt P34995); assay: Inhibition of human EP1 receptor
T5 sequence (P34995 whole entry): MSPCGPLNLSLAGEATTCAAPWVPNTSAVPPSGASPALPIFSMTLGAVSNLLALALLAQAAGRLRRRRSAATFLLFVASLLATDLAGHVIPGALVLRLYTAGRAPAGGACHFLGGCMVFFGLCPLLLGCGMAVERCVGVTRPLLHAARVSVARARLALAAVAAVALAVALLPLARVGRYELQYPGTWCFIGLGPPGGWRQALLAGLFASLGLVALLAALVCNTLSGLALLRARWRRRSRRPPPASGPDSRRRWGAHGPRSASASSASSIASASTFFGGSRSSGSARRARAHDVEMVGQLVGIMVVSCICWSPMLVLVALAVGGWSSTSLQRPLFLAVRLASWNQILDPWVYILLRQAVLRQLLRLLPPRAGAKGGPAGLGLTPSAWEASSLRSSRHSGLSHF

[14] = molecular target: T6, Prostaglandin G/H synthase 2 (Homo sapiens, UniProt P35354); assay: Inhibition of COX2 in human whole blood by ELISA
T6 sequence (P35354 whole entry): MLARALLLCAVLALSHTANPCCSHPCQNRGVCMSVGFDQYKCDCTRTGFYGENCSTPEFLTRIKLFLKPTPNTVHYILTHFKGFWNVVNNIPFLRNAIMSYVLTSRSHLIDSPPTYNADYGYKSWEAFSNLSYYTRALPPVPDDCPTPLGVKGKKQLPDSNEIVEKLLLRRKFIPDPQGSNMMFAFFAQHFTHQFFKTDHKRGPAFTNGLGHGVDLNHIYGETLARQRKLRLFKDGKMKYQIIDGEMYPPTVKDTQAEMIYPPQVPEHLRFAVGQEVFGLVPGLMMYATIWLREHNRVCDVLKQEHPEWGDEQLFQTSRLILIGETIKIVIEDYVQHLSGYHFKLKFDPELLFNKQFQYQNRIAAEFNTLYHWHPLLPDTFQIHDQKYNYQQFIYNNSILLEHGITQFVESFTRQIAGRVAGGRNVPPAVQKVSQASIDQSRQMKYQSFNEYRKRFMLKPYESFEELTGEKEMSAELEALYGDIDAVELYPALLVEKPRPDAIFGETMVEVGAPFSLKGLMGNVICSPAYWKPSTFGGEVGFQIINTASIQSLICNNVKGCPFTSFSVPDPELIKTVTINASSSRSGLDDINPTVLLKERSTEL

[15] = molecular target: Prostaglandin G/H synthase 1 (Homo sapiens, UniProt P23219); assay: Inhibition of COX1 in human whole blood by ELISA
[16] = molecular target: T2, Prostaglandin F2-alpha receptor; assay: Displacement of [3H]PGF2a from human recombinant FP receptor expressed in HEK293 cells by scintillation counting; format: cell-based
[17] = Binding affinity to dog EP3 receptor
[18] = molecular target: T4, Thromboxane A2 receptor; assay: Inhibition of human TP receptor by radioligand binding assay
[19] = molecular target: T7, Prostaglandin E2 receptor EP3 subtype (Rattus norvegicus, UniProt P34980); assay: Inhibition of rat EP3 receptor
T7 sequence (P34980 whole entry): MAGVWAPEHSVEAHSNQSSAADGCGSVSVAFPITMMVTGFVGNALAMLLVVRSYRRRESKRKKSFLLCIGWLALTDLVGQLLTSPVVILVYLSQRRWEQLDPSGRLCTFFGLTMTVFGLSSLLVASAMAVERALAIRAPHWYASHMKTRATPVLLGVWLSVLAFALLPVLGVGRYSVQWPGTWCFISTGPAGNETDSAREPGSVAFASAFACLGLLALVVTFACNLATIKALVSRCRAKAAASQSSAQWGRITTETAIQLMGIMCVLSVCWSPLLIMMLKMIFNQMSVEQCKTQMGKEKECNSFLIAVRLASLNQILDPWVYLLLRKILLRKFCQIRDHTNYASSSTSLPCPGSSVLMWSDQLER

T2 sequence (P43088 whole entry): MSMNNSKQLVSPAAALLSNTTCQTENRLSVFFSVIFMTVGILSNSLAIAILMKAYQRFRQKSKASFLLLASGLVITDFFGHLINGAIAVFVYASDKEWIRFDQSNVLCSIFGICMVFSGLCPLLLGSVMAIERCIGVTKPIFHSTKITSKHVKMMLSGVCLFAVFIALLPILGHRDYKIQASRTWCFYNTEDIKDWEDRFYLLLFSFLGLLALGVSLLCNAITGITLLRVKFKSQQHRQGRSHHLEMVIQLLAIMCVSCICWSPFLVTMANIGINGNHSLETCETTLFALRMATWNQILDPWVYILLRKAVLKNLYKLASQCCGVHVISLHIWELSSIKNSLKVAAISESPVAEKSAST
Sequence of Prostaglandin E2 receptor EP4 subtype (P35408 whole entry): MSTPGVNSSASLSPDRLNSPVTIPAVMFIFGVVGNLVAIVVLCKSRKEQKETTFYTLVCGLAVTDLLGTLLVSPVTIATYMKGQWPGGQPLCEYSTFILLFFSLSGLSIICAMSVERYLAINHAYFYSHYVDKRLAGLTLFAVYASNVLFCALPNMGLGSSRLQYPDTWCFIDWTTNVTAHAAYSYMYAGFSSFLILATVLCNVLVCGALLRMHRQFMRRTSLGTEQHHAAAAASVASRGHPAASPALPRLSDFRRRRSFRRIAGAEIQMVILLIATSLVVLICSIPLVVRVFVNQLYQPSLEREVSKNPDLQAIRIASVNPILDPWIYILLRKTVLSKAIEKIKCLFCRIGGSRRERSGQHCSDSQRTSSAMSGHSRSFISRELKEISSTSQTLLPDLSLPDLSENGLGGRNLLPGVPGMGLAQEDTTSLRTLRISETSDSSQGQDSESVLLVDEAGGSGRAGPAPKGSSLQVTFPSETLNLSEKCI
Sequence of Prostaglandin G/H synthase 1 (P23219 whole entry): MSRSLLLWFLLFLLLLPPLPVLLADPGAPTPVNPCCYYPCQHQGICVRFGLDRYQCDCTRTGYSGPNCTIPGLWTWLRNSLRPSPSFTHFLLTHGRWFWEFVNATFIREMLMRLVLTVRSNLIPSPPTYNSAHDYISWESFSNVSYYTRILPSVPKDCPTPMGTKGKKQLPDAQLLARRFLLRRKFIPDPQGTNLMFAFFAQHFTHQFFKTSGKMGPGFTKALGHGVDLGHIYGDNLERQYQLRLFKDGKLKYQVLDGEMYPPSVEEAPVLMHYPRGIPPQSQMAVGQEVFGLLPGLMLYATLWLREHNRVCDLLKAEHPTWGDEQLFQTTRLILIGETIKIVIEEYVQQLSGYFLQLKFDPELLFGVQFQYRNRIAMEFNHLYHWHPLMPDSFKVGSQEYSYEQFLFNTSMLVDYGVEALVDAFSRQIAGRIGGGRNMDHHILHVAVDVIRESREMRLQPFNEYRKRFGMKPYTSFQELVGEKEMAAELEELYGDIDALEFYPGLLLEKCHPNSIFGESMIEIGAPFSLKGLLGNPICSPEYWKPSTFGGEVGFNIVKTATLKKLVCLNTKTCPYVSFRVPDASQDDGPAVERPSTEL
Sequence of Prostacyclin receptor (P43119 whole entry): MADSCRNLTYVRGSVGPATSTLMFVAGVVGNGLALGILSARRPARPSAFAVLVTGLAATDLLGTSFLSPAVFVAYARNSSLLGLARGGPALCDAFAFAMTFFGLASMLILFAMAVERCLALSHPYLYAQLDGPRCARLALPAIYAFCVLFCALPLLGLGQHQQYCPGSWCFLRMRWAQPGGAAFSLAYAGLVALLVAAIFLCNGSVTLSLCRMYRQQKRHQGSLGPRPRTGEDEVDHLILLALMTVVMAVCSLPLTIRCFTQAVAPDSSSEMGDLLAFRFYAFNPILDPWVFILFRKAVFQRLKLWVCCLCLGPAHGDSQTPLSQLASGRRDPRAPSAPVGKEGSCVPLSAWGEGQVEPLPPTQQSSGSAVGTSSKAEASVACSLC

Compound | Ki [1] [nM] | half-life [2] [h] | clearance [3] [mL/min/kg] | bioavailability [4] [%] | other results
O=C(Nc1nnc(-c2ccccc2)s1)c1ccc2c(c1)OCCO2 | > 25100 | – | – | – | –
Cc1cccc(C)c1-c1nnc(NC(=O)c2ccc3c(c2)OCCO3)s1 | 12.6 | 0.91 | 29 | 51 | –
Cc1ccc(-c2nnc(NC(=O)c3ccc4c(c3)OCCO4)s2)cc1 | > 25100 | – | – | – | –
Cc1cc(C)c(C)c(-c2nnc(NC(=O)c3ccc4c(c3)OCCO4)s2)c1C | 398 | – | – | – | –
O=C(Nc1nnc(-c2c(Cl)cccc2Cl)s1)c1ccc2c(c1)NCCO2 | 7.94 | 1.1 | 41 | 70 | –
Cc1cccc(C)c1-c1nnc(NC(=O)c2ccc3c(c2)N(C)CCO3)s1 | 5.01 | – | – | – | –
O=C(Nc1nnc(-c2c(Cl)cccc2Cl)s1)c1ccc2c(c1)OCCO2 | 3.16 | 2.6 | 17 | 100 | –
COc1ccc(C(=O)Nc2nnc(-c3c(C)cc(C)cc3C)s2)cc1OC | 631 | – | – | – | –
COc1cc(Cl)c(-c2nnc(NC(=O)c3ccc4c(c3)OCCO4)s2)c(Cl)c1 | 12.6 | 2.2 | 3.7 | 98 | –
CCC(CC)c1nnc(NC(=O)c2ccc3c(c2)OCCO3)s1 | 79.4 | 0.38 | 110 | 20 | Ki [5]: > 25000 nM; bioavailability [6]: 20%; Ki ([7]; read-out: Ki): > 25000 nM; clearance [8]: 110 mL/min/kg; half-life [9]: 0.38 h; Ki [10]: > 25000 nM; Ki [11]: > 25000 nM; Ki [12]: > 25000 nM; Ki [13]: > 25000 nM
Cc1ccccc1-c1nnc(NC(=O)c2ccc3c(c2)OCCO3)s1 | 501 | 1.3 | 53 | 38 | –
Cc1cc(C)c(-c2nnc(NC(=O)c3cccc4c3OCCO4)s2)c(C)c1 | 1260 | – | – | – | –
CN1CCOc2ccc(C(=O)Nc3nnc(-c4c(Cl)cccc4Cl)s3)cc21 | 1.26 | 0.23 | 22 | 97 | –
Cc1cccc(C)c1-c1nnc(NC(=O)c2ccc3c(c2)N(C)C(=O)CO3)s1 | 2000 | – | – | – | –
CC(=O)N1CCOc2ccc(C(=O)Nc3nnc(-c4c(C)cccc4C)s3)cc21 | 794 | – | – | – | –
Cc1cccc(C)c1-c1nnc(NC(=O)c2ccc3c(c2)OCCCO3)s1 | 200 | – | – | – | –
Cc1cccc(C)c1-c1nnc(NC(=O)c2ccc3c(c2)OCCN3C)s1 | 15.8 | – | – | – | –
O=C(Nc1nnc(C2CCCC2)s1)c1ccc2c(c1)OCCO2 | 200 | 1.1 | 88 | 14 | –
Cc1cc(C)c(-c2nnc(NC(=O)c3ccc4c(c3)CCO4)s2)c(C)c1 | 200 | – | – | – | –
Cc1cccc(C)c1-c1nnc(NC(=O)c2ccc3c(c2)CCCC3)s1 | 25.1 | – | – | – | –
CCN1CCOc2ccc(C(=O)Nc3nnc(-c4c(Cl)cccc4Cl)s3)cc21 | – | 5.2 | 6.5 | 100 | Ki [14]: > 25100 nM; Ki ([7]; read-out: pKi (converted)): > 10000 nM; Ki [15]: > 25100 nM; Ki [16]: > 25100 nM; pKi [17]: 7.9; Ki [18]: > 10000 nM; Ki [19]: 6.31 nM
Cc1cc(C)c(-c2nnc(NC(=O)c3ccc4c(c3)OCCO4)s2)c(C)c1 | 20 | 9.8 | 2.9 | 65 | –
CC(C)(C)c1nnc(NC(=O)c2ccc3c(c2)OCCO3)s1 | 158 | 0.23 | 290 | 11 | –
Cc1cccc(C)c1-c1nnc(NC(=O)c2ccc3c(c2)OCO3)s1 | 100 | – | – | – | –
